Key:
[1] = system: DeHa4; assay: fluoride ion probe, Lineweaver-Burk; format: biochemical, Delftia acidovorans; settings: pH 7, PBS, 37 °C, 28 h
How it was run: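 Cobalt-affinity-purified enzyme from E. coli BL21 DE3 (pET15b), 250 μg in 0.5 mL with MFA (0.4–3 mM) or DFA (10–120 mM), 28 h, 250 rpm. Samples diluted in low-level TISAB and water, then read by fluoride electrode against NaF calibration (0–20 μM, second-order polynomial fit). Product equals fluoride for MFA and half of fluoride for DFA. Velocity is product per hour. 4–6 independent runs.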

[2] = target: T1, DeHa2 (Delftia acidovorans, UniProt Q7DI63); assay: fluoride ion probe, Lineweaver-Burk; format: biochemical; settings: pH 7, PBS, 37 °C, 28 h
T1 sequence (Q7DI63 1-224): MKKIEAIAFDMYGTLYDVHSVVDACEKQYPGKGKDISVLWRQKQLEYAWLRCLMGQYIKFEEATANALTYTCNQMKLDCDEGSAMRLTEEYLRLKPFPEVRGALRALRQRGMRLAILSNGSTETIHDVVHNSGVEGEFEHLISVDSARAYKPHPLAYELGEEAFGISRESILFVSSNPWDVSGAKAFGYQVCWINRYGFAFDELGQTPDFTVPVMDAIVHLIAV

## O=C(O)C(F)F [DFA, difluoroacetate]
[1]
  Km: 39 ± 2.36 mM

## O=C(O)CF [MFA, monofluoroacetate]
[1]
  Km: 2.19 ± 0.37 mM
[2]
  Km: 5.47 ± 1.54 mM
